This note sets out measurements from article PMC2575414 (Bioorganic & medicinal chemistry letters, 2008).

For assay [1], the target named is T1, porcine erythrocyte μ-calpain (Sus scrofa, UniProt P35750).
T1 sequence (P35750 1-714): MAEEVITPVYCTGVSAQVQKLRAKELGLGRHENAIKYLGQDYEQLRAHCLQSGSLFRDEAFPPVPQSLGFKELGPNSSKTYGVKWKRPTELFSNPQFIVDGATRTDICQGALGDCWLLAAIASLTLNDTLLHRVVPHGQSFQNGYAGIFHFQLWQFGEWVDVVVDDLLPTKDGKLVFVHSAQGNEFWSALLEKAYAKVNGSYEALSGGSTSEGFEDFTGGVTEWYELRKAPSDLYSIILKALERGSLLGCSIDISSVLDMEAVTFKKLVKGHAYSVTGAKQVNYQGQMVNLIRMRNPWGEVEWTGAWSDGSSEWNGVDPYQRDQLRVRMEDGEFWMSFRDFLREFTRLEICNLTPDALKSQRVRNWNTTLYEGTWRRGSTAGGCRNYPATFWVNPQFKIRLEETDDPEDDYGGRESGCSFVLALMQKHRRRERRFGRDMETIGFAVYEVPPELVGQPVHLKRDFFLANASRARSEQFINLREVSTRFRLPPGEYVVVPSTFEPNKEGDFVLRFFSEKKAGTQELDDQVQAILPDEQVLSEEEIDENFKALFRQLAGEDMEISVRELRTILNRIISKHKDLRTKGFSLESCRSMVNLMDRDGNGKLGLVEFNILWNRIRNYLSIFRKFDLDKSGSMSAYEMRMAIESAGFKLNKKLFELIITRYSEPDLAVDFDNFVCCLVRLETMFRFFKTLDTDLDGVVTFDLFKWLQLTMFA
T1 sequence (P04574 1-266 partner): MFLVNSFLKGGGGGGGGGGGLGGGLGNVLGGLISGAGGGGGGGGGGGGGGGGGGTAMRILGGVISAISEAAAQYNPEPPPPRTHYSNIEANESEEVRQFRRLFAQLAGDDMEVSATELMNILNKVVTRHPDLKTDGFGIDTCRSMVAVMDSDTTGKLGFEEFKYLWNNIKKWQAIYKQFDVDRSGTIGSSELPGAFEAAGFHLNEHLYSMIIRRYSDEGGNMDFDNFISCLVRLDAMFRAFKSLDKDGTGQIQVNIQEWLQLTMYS
Description: Calpain inhibition assay. In kind it is biochemical.

Another assay deals with human liver cathepsin B (Homo sapiens, UniProt P07858). Put plainly: Cathepsin B inhibition assay. In kind it is biochemical. Put shortly: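 Human liver cathepsin B (1 nM) in 50 mM NaOAc pH 6.0 with 1 mM EDTA and 0.5 mM DTT. Z-Arg-Arg-AMC at 50 µM or 250 µM, plus varying inhibitor concentrations in DMSO (2% total). Ki is the mean of triplicates from Dixon plots (r ≥ 0.95). Selectivity ratio is […].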

Where a SMILES comes first, the peptide text is derived from it. [ ]: non-standard residue; d: D form. The star is where a group is joined. Hydrocinnamoyl = O=C(CCc1ccccc1)*; Ac5c = NC1(C(=O)O)CCCC1; Deg = CCC(N)(CC)C(=O)O

Take `CCC(CC)(NC(=O)CCc1ccccc1)C(=O)N[C@H](C=O)Cc1ccccc1` [Compound 3, N-(1-Benzyl-2-oxo-ethyl)-2-ethyl-2-(3-phenyl-propionylamino)-butyramide] (Hydrocinnamoyl-[Deg]-Phe-aldehyde): the “selectivity for μ-calpain compared to cathepsin B” value in assay [1] is listed as “over 35 fold”. Further, the “potency for μ-calpain inhibition relative to compound 2” value in assay [1] (3 compared to 2) was “over 20 fold”.
For the compound `O=C[C@H](Cc1ccccc1)NC(=O)C1(NC(=O)CCc2ccccc2)CCCC1` [Compound 2, 1-(3-Phenyl-propionylamino)-cyclopentane carboxylic acid (1-benzyl-2-oxo-ethyl)-amide] (Hydrocinnamoyl-[Ac5c]-Phe-aldehyde), on human liver cathepsin B (2 compared to 3), the “cathepsin B inhibition relative to compound 3” value stood at 3 fold. Further, the “selectivity for cathepsin B compared to μ-calpain” value at human liver cathepsin B (as stated in abstract) came out at 3 fold.
